In assay [1] the target is T1, Human rhinovirus A protease (Human rhinovirus sp., UniProt Q4U254).
T1 sequence (Q4U254 whole entry): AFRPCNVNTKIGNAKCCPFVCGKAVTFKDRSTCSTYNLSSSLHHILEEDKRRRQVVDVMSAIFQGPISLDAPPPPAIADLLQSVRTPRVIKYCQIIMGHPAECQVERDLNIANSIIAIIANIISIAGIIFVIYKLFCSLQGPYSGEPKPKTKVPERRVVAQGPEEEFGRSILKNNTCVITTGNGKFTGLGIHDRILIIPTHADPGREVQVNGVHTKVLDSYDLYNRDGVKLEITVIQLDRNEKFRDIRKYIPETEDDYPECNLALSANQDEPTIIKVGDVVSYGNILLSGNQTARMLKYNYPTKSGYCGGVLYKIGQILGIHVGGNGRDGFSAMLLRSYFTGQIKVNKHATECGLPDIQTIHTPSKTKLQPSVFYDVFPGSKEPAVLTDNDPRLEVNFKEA
Kind of assay: Inhibition of human rhinovirus 3C protease. Set-up: species or system Rhinovirus B. The procedure, abridged:
(§1)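 Buffer was 50 mM Tris pH 7.6, 1 mM EDTA, 2% DMSO at 30 °C. Enzyme and inhibitor were preincubated 10 min before substrate start. Fluorescence ex 336/em 490 nm. Ki came from nonlinear fit of initial velocity versus inhibitor.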

In assay [2] the target is T2, Serine protease 1 (Bos taurus) (UniProt P00760).
T2 sequence (whole entry): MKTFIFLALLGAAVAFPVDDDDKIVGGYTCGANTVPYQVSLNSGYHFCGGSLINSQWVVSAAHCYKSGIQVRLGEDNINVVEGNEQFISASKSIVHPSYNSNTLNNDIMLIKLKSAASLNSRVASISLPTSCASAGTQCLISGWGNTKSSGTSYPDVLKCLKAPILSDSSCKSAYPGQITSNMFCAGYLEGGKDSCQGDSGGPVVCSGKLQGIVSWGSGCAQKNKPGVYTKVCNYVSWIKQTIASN
Kind of assay: (§2) Percentage inhibition of bovine trypsin at 100 uM conc of drug. The class given is functional.

The target in assay [3] is Prothrombin (Homo sapiens) (UniProt P00734). As to the kind of experiment: (§3) Percentage inhibition of human thrombin at 100 uM conc of drug. The class given is functional.
Assay [4] relates to Enterovirus. Kind of assay: Compound was tested for the inhibitory activity of compound towards human rhinovirus 3C protease. In kind it is functional, organism-based. The gist of the method:
as §1

Assay [5] has as its system HeLa. Kind of assay: Compound was tested for the antiviral activity against Human Rhinovirus -14(HRV-14) in HeLa cells. The class given is functional, cell-based. The gist of the method: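 Cell protection assay in HI-HeLa cells (MEM, 10% FBS). Cells were infected with HRV-14 at moi 0.13, resuspended at 8 × 10^5 cells/mL and incubated with compound for two days. XTT/PMS formazan was read at 450/650 nm. EC50 is the concentration restoring formazan to 50% of compound-free uninfected cells.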

The nature of assay [6]: Theuraptic index was reported. The class given is functional. The gist of the method: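 TI is CC50 (uninfected HI-HeLa, XTT formazan) divided by EC50 (HRV-14-infected HI-HeLa, moi 0.13, two days, XTT read at 450/650 nm).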
The nature of assay [7]: (§4) Percentage inhibition of Cathepsin (human liver) at 100 uM conc of drug. The class given is functional.
The target in assay [8] is Chymotrypsinogen A (Bos taurus) (UniProt P00766). As to the kind of experiment: (§5) Percentage inhibition of bovine chymotrypsin at 100 uM conc of drug. The class given is functional.
For assay [9], the system named is HeLa. As to the kind of experiment: Compound was tested for the 50% toxic concentration against Human Rhinovirus-14 (HRV-14) in Hela cells. In kind it is functional. Particulars: read-out: TC50 (the source's name). The procedure, abridged:
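HI-HeLa cells in MEM with 10% FBS, mock-infected with medium only, resuspended at 8 × 10^5 cells/mL and incubated with compound. After two days, XTT/PMS was added and formazan was read at 450/650 nm. CC50 is the concentration lowering formazan to 50% of compound-free uninfected cells.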

Assay [10] deals with T3, Neutrophil elastase (Homo sapiens) (UniProt P08246).
T3 sequence (whole entry): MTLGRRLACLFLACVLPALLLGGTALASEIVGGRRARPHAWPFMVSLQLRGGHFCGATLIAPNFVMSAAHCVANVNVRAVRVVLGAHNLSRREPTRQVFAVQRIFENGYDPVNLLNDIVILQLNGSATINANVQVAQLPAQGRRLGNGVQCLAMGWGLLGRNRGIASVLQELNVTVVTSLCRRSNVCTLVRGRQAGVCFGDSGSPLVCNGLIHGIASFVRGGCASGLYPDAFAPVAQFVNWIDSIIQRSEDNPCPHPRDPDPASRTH
Kind of assay: (§6) Percentage inhibition of Pancreatic elastase at 100 uM conc of drug. The class given is functional.

The subject of assay [11] is Enterovirus. Kind of assay: Compound was tested for the inhibitory activity of compound towards human rhinovirus-89 3C protease. The class given is functional, organism-based. The gist of the method:
(§7)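 3CP from HRV-16, -2 or -89 was cloned from infected-HeLa cDNA (3A C-terminus–3B–3C region), expressed in E. coli and purified. The same FRET assay (1 μM DABCYL/EDANS peptide, 50 mM Tris pH 7.6, 1 mM EDTA, 2% DMSO, 30 °C, 10 min preincubation) was run at 100–200 nM enzyme. Ki was obtained by nonlinear regression of initial velocities.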

In assay [12] the test system is Enterovirus. As to the kind of experiment: Compound was tested for the inhibitory activity of compound towards human rhinovirus-2 3C protease. In kind it is functional, organism-based. The procedure, abridged: as §7
For assay [13], the target named is T3, Neutrophil elastase (Homo sapiens). Described as §6.
Assay [14] in a line: as §4.
Assay [15] addresses Chymotrypsinogen A (Bos taurus) (UniProt P00766). The description is as §5.
In assay [16] the test system is Enterovirus. Kind of assay: Compound was tested for the inhibitory activity of compound towards human rhinovirus-16 3C protease. In kind it is functional, organism-based. The gist of the method:
as §7

Assay [17] concerns the target T2, Serine protease 1 (Bos taurus). The assay is described as §2.
For assay [18], the target named is Prothrombin (Homo sapiens) (UniProt P00734). The assay is described as §3.
The target of assay [19] is Chymotrypsinogen A (Bos taurus) (UniProt P00766). Kind of assay: Percentage inhibition of bovine chymotrypsin at 50 uM conc of drug.
Assay [20] can be described thus: Percentage inhibition of Cathepsin (human liver) at 10 uM conc of drug.

As a reminder, the Ki is a measure of affinity in units of concentration, obtained from inhibition or displacement. Higher therefore signals lower affinity. For orientation: inhibition means the change of the read-out against control, counted positive when it falls. A lower inhibition goes with a weak effect. As a reminder, the EC50 is the midpoint of the concentration-response curve. Read a high EC50 as weaker potency.

The structures appear in SMILES notation. Bounds are passed on as bounds.

Molecule `CNC(=O)c1ccc2c(c1)C(=O)C(=O)N2C` came in with a Ki in assay [1] of 12 µM.
In turn, `CN1C(=O)C(=O)c2cc(Cl)ccc21` had a Ki in assay [1] of 59 µM.
With `NC(=O)c1ccc2c(c1)C(=O)C(=O)N2C/C=C/c1ccccc1`, the inhibition in assay [2] worked out at 0%; in assay [3], 34%; in assay [8], 67%; in assay [10], 40%. The Ki in assay [4] is 0.011 µM. In assay [5], this molecule returned an EC50 of 6.3 µM. Moreover, the TI in [6] was found to be 1.5. In addition, the inhibition at 100 µM in assay [7] was determined as 27%. Further, the CC50 in assay [9] amounted to 9.6 µM.
`NC(=O)c1ccc2c(c1)C(=O)C(=O)N2Cc1cccc(O)c1` yielded an EC50 in assay [5] greater than 20 µM. In addition, affinity in assay [1] was put at a Ki of 0.011 µM. Besides, the CC50 in [9] is 20 µM.
Molecule `NC(=O)c1ccc2c(c1)C(=O)C(=O)N2Cc1ccc(-c2ccccc2)cc1` displayed a Ki in assay [1] of 0.048 µM.
In the case of `COc1ccc2cc(CN3C(=O)C(=O)c4cc(C(N)=O)ccc43)ccc2c1`, the Ki in assay [1] turned out to be 0.003 µM.
Same read-out and setting: to `CC(=O)c1ccc2c(c1)C(=O)C(=O)N2C` belongs 1.2 µM.
On the same count and under the same terms, for `CN1C(=O)C(=O)c2ccccc21` the value was greater than 100 µM.
For the molecule `NC(=O)c1ccc2c(c1)C(=O)C(=O)N2Cc1cc(O)cc(O)c1`, the EC50 in assay [5] is greater than 100 µM. The Ki in assay [1] amounted to 0.004 µM. Besides, in assay [9], the CC50 was greater than 100 µM.
In the case of `CN1C(=O)C(=O)c2cc(C(N)=O)ccc21`, the Ki in [11] was 0.035 µM; in assay [12], 0.077 µM; in assay [4], 0.051 µM; in assay [16] it was 0.04 µM. For the same molecule, the inhibition in [13], in assay [14], in assay [15], in [17] and in [18] was 0% throughout. For the same molecule, the half-maximal effective concentration (EC50) in assay [5] came to 66 µM. The TI in [6] was 4. In assay [9], the CC50 was determined as 270 µM.
The molecule `CN1C(=O)C(=O)c2cc(I)ccc21` had an EC50 in assay [5] of 71 µM. The molecule also returned a TI in [6] greater than 1. This molecule also returned a Ki in assay [1] of 30 µM. Also, in [9], the CC50 was greater than 100 µM.
On to `CN1C(=O)C(=O)c2cc(C#N)ccc21`, for which affinity in [1] was put at a Ki of 51 µM.
As for `NC(=O)c1ccc2c(c1)C(=O)C(=O)N2Cc1cc2ccccc2s1`, the Ki in [11] was 0.0011 µM; in [12], 0.0052 µM; in assay [4], 0.002 µM; in [16] it was 0.012 µM. The inhibition is 0% in assay [13]; 25% in assay [19]; 0% in assay [20]; 0% in assay [17]; 0% in [18]. In assay [5], the EC50 is greater than 5.6 µM. Besides, the CC50 in assay [9] amounted to 5.6 µM.
`CN1C(=O)C(=O)c2cc(C(=O)O)ccc21` came in with an EC50 in assay [5] greater than 100 µM. The Ki in assay [1] worked out at 10 µM. Also, the CC50 in assay [9] was greater than 100 µM.
In turn, `Cc1ccc(CN2C(=O)C(=O)c3cc(C(N)=O)ccc32)cc1C` yielded a Ki in [1] of 0.006 µM.
For `NC(=O)c1ccc2c(c1)C(=O)C(=O)N2Cc1ccc2ccccc2c1`, in [5], the 50% effective concentration (EC50) is greater than 10 µM. This molecule gave a Ki in assay [1] of 0.004 µM. Also, the CC50 in assay [9] was 10 µM.
Taken in the same sequence, the figures for `NC(=O)c1ccc2c(c1)C(=O)C(=O)N2CCCc1ccccc1` were greater than 7.1 µM, 0.027 µM and 7.1 µM.
As to `Cc1ccc(CN2C(=O)C(=O)c3cc(C(N)=O)ccc32)cc1`, the Ki in assay [1] was 0.01 µM.
In assay [1], `CN1C(=O)C(=O)c2cc([N+](=O)[O-])ccc21` gave a Ki of 9.7 µM.
Turning to `COc1cc(CN2C(=O)C(=O)c3cc(C(N)=O)ccc32)cc(OC)c1`, the Ki in assay [1] worked out at 0.025 µM.
As for `NC(=O)c1ccc2c(c1)C(=O)C(=O)N2Cc1ccccc1`, in assay [5], the midpoint of the response, the EC50, lay at 14.1 µM. The TI in assay [6] amounted to 3.5. The molecule also gave a Ki in [1] of 0.019 µM. In [9], the CC50 amounted to 50.1 µM.
In assay [1], `NC(=O)c1ccc2c(c1)C(=O)C(=O)N2Cc1ccc2cc(O)ccc2c1` yielded a Ki of 0.004 µM.
Still for that read-out and setting: to `CN1C(=O)C(=O)c2cc([S+](C)[O-])ccc21` (configuration not stated) belongs 8.2 µM; to `CN(C)C(=O)c1ccc2c(c1)C(=O)C(=O)N2C`, 33 µM.
In [5], `COC(=O)c1ccc2c(c1)C(=O)C(=O)N2C` showed an EC50 of 56 µM. In [6], this molecule had a TI greater than 2. In addition, in [1], affinity was put at a Ki of 30 µM. The CC50 in assay [9] was greater than 100 µM.
In assay [5], `COc1cccc(CN2C(=O)C(=O)c3cc(C(N)=O)ccc32)c1` registered an EC50 greater than 20 µM. In assay [1], this molecule registered a Ki of 0.029 µM. Besides, the CC50 in assay [9] was determined as 20 µM.
In the case of `CN1C(=O)C(=O)c2cc(C(N)=S)ccc21`, in [1], the Ki is 11 µM.

(Values after ChEMBL document CHEMBL1129604, “Design, synthesis, and evaluation of nonpeptidic inhibitors of human rhinovirus 3C protease” (J Med Chem, 1996).)
